Experimental findings from ChEMBL document CHEMBL1177889, “Synthesis of novel peptidomimetics as inhibitors of protozoan cysteine proteases falcipain-2 and rhodesain” (Eur J Med Chem, 2010) are described below.

Experiment [1] concerns Trypanosoma brucei brucei. Briefly: Antitrypanosomal activity against Trypanosoma brucei brucei TC 221 after 48 hrs by alamar blue assay. As to conditions: TC 221, 48 h. (The colour change of resazurin is a common sign of viable cells or microbes.)
A further experiment relates to Plasmodium falciparum. Nature of the experiment: Antiplasmodial activity against Plasmodium falciparum FCBR infected in human RBC. It is filed as functional, organism-based. As to conditions: FCBR/Columbia.
For the next experiment, the target named is T1, Falcipain 2 (Plasmodium falciparum, UniProt Q9N6S8).
T1 sequence (Q9N6S8 whole entry): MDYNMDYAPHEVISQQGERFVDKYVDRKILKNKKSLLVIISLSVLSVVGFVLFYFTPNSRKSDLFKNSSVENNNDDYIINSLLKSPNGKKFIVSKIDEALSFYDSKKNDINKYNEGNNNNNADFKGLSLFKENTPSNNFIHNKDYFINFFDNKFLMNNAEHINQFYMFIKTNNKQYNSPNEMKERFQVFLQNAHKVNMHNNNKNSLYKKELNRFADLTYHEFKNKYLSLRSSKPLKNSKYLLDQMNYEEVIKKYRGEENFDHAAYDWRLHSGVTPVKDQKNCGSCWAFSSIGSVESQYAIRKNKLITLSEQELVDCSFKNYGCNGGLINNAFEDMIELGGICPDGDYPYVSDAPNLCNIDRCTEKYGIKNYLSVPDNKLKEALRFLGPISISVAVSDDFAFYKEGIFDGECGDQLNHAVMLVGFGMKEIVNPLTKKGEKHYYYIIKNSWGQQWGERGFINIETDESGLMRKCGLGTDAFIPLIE
Nature of the experiment: Inhibition of Plasmodium falciparum falcipain-2 after 10 to 15 min. A digest of the protocol:
(§1)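 Recombinant enzymes, FP-2 expressed in E. coli. Run in 50 mM sodium acetate pH 5.5 with 10 mM DTT. Substrate Cbz-Phe-Arg-AMC at 40 µM for FP-2 and 10 µM for rhodesain. Fluorescence (ex 365/em 460) followed continuously for 10–15 min at room temperature. Kiapp taken from Dixon plots and corrected to Ki using Km 21.5 µM (FP-2) or 0.9 µM (rhodesain). Each assay run twice.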

Experiment [2] deals with T2, Falcipain 2 (Plasmodium falciparum) (UniProt Q9N6S8).
T2 sequence (whole entry): T1 sequence (Q9N6S8 whole entry)
Briefly: Inhibition of Plasmodium falciparum falcipain-2 at 30 uM after 10 to 15 min. A digest of the protocol: (§2)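 Single-concentration screen with Cbz-Phe-Arg-AMC at 40 µM (FP-2) or 10 µM (rhodesain). Hydrolysis product release read continuously over 10 min. DMSO served as negative control and E-64 as positive control. Inhibition expressed as percent versus DMSO.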

Another experiment addresses Rhodesain (Trypanosoma brucei rhodesiense, UniProt Q95PM0). Nature of the experiment: Inhibition of Trypanosoma brucei rhodesiense rhodesain after 10 to 15 mins. The essentials: as §1
The target in experiment [3] is Rhodesain (Trypanosoma brucei rhodesiense) (UniProt Q95PM0). Nature of the experiment: Inhibition of Trypanosoma brucei rhodesiense rhodesain at 100 uM after 10 to 15 mins. The essentials:
as §2

Bounds are passed on as bounds.

Rhodesain, sequence (Q95PM0 whole entry): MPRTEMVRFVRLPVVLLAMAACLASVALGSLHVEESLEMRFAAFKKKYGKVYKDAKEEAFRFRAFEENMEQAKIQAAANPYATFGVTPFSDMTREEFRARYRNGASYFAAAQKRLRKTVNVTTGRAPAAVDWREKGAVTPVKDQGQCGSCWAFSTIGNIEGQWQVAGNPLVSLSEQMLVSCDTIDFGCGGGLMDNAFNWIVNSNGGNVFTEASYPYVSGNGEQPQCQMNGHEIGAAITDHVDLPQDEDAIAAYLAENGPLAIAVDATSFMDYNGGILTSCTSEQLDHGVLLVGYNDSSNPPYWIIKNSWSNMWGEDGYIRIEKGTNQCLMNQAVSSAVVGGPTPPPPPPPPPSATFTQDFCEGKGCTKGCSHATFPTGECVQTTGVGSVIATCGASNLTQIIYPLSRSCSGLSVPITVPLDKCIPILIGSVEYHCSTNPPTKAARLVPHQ
Rhodesain (Trypanosoma brucei rhodesiense), sequence (Q95PM0 1-450): as the sequence (Q95PM0 whole entry) above

Consider `CC(C)(C)S[C@H]1OC(=O)C[C@@H]1NC(=O)CN1C(=O)[C@@H](COC(=O)Nc2ccc(Cl)cc2C(F)(F)F)N=C(c2ccccc2)c2ccccc21`, for which the IC50 – broadly, the concentration that gives 50% inhibition – was determined as 14.2 µM in experiment [1] and 28.5 µM in the experiment on Plasmodium falciparum. In addition, the Ki (in general, the equilibrium dissociation constant of an inhibitor or competing ligand from its target) on Falcipain 2 worked out at 8.2 µM; on Rhodesain it was 0.7 µM. Also, in experiment [2], the inhibition (as a rule, the relative decrease from the control value, in per cent) is more than 50%.
For the compound `O=C(CN1C(=O)[C@@H](COC(=O)Nc2ccc(Cl)cc2C(F)(F)F)N=C(c2ccccc2)c2ccccc21)N[C@H]1CC(=O)O[C@@H]1OCc1ccccc1`, the IC50 with Plasmodium falciparum is 49.5 µM. The Ki at Falcipain 2 came out at 8.9 µM; on Rhodesain, 0.8 µM. In addition, the inhibition in experiment [2] is more than 50%.
On to `O=C(CN1C(=O)[C@@H](COC(=O)Nc2ccc(Cl)cc2C(F)(F)F)N=C(c2ccccc2)c2ccccc21)N[C@H]1CC(=O)O[C@H]1OCc1ccccc1`, for which the inhibition in experiment [2] was less than 30%.
The same measure, in the same setting: under `CC(C)(C)S[C@@H]1OC(=O)C[C@@H]1NC(=O)CN1C(=O)[C@@H](COC(=O)Nc2ccc(Cl)cc2C(F)(F)F)N=C(c2ccccc2)c2ccccc21` stands less than 30%.
As to `CC(C)C[C@H](NC(=O)[C@H]1O[C@@H]1C(=O)O)C(=O)NCCCCN=C(N)N` [E-64], half-maximal inhibition in the experiment with Plasmodium falciparum (IC50) required 9.3 µM. Besides, the Ki on Falcipain 2 was 40.3 µM.
Regarding `O=C(CN1C(=O)[C@@H](COC(=O)Nc2ccc(Cl)cc2C(F)(F)F)N=C(c2ccccc2)c2ccccc21)N[C@H]1CC(=O)OC1O` (some centres not stated), the inhibition in experiment [3] came out at 30%. This compound showed an IC50 with Plasmodium falciparum of more than 100 µM. Also, the Ki on Falcipain 2 is 4 µM.
For `NCCCC(N)(C(=O)O)C(F)F` (configuration not stated) [EFLORNITHINE], 22.9 µM corresponded to half-maximal inhibition in experiment [1] (IC50).
